# From ChEMBL document CHEMBL3585248, “Amorfrutins Are Natural PPARγ Agonists with Potent Anti-inflammatory Properties” (J Nat Prod, 2015)
# pIC50: −log10 of the molar value. Calls of active or inactive are those of the source. No cut-off for these calls is given here.
# Tests used:
# [1] = target: T1, Peroxisome proliferator-activated receptor gamma (Homo sapiens) (UniProt P37231); test: Agonist activity at PPARgamma in human HT29 cells assessed as reduction in TNFalpha-induced IL-1beta gene expression at 10 uM after 48 hrs by real-time qPCR analysis; format: cell-based; settings: HT-29
# T1 sequence (whole entry): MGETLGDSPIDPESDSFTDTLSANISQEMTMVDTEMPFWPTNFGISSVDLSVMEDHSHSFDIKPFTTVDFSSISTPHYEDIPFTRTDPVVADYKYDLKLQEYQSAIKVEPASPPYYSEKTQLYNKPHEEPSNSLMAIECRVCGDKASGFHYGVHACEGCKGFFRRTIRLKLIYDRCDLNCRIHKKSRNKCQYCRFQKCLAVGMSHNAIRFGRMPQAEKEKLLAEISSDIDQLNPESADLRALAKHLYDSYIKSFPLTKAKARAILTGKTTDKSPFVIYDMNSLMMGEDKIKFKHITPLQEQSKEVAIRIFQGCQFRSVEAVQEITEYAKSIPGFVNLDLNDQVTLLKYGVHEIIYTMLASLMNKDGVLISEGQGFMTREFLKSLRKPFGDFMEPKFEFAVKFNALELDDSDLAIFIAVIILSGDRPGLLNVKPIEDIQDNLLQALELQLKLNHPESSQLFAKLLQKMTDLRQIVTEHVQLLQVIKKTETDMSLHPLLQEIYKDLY
# Outline: (§1)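 HT-29 cells pretreated 48 h with 10 μM compound in 0.1% DMSO, then stimulated 6 h with 1 ng/mL TNF-α. Total RNA isolated with DNase digestion, reverse-transcribed, then SYBR Green qPCR run for 40 cycles. Expression normalized to GAPDH by 2−ΔΔCt and reported relative to DMSO-treated cells. Biological triplicates, mean ± SD; one-way ANOVA with Dunnett's test.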
# [2] = target: T1, Peroxisome proliferator-activated receptor gamma (Homo sapiens); test: Agonist activity at PPARgamma in human HT29 cells assessed as reduction in TNFalpha-induced MIP3alpha gene expression at 10 uM after 48 hrs by real-time qPCR analysis; format: cell-based; settings: HT-29; outline: as §1
# [3] = target: T1, Peroxisome proliferator-activated receptor gamma (Homo sapiens); test: Agonist activity at PPARgamma in human HT29 cells assessed as reduction in TNFalpha-induced MIP3alpha gene expression in at 10 uM after 48 hrs by ELISA; format: cell-based; settings: HT-29
# Outline: (§2)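 HT-29 cells in DMEM-F12 with 5% FBS, seeded a day ahead; 10 μM compound or 0.1% DMSO control for 48 h, then 1 ng/mL TNF-α for 6 h. Culture supernatants centrifuged at 4 °C, stored at −80 °C. Secreted MIP-3α/CCL20, IL-8 and GRO-α quantified by ELISA. Mean ± SD; compared with TNF-α alone.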
# [4] = target: T1, Peroxisome proliferator-activated receptor gamma (Homo sapiens); test: Agonist activity at PPARgamma in human HT29 cells assessed as reduction in TNFalpha-induced GROgamma gene expression at 10 uM after 48 hrs by real-time qPCR analysis; format: cell-based; settings: HT-29; outline: as §1
# [5] = target: T1, Peroxisome proliferator-activated receptor gamma (Homo sapiens); test: Agonist activity at PPARgamma in human HT29 cells assessed as reduction in TNFalpha-induced GROalpha gene expression at 10 uM after 48 hrs by real-time qPCR analysis; format: cell-based; settings: HT-29; outline: as §1
# [6] = target: T1, Peroxisome proliferator-activated receptor gamma (Homo sapiens); test: Agonist activity at PPARgamma in human HT29 cells assessed as reduction in TNFalpha-induced IL8 gene expression in at 10 uM after 48 hrs by ELISA; format: cell-based; settings: HT-29; outline: as §2
# [7] = target: T1, Peroxisome proliferator-activated receptor gamma (Homo sapiens); test: Agonist activity at PPARgamma in human HT29 cells assessed as reduction in TNFalpha-induced IL8 gene expression in PPARgamma knockdown human HT29 cells at 10 uM after 48 hrs by real-time qPCR analysis; format: cell-based; settings: HT-29
# Outline: (§3)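 PPARγ knocked down in HT-29 cells by transfection with 30 nM siRNA, with negative-control siRNA alongside. Cells then given 10 μM compound for 48 h and 1 ng/mL TNF-α for 6 h. Marker mRNA measured by SYBR Green qPCR, normalized to GAPDH by 2−ΔΔCt. Biological triplicates.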
# [8] = target: T1, Peroxisome proliferator-activated receptor gamma (Homo sapiens); test: Agonist activity at PPARgamma in human HT29 cells assessed as reduction in TNFalpha-induced IL8 gene expression at 10 uM after 48 hrs by real-time qPCR analysis; format: cell-based; settings: HT-29; outline: as §1
# [9] = target: T1, Peroxisome proliferator-activated receptor gamma (Homo sapiens); test: Agonist activity at PPARgamma in human HT29 cells assessed as reduction in TNFalpha-induced MIP3alpha gene expression in PPARgamma knockdown human HT29 cells at 10 uM after 48 hrs by real-time qPCR analysis; format: cell-based; settings: HT-29; outline: as §3
# [10] = target: T1, Peroxisome proliferator-activated receptor gamma (Homo sapiens); test: Agonist activity at PPARgamma in human HT29 cells assessed as reduction in TNFalpha-induced COX2 gene expression in PPARgamma knockdown human HT29 cells at 10 uM after 48 hrs by real-time qPCR analysis; format: cell-based; settings: HT-29; outline: as §3
# [11] = target: T1, Peroxisome proliferator-activated receptor gamma (Homo sapiens); test: Agonist activity at PPARgamma in human HT29 cells assessed as reduction in TNFalpha-induced GROalpha gene expression in PPARgamma knockdown human HT29 cells at 10 uM after 48 hrs by real-time qPCR analysis; format: cell-based; settings: HT-29; outline: as §3
# [12] = target: T1, Peroxisome proliferator-activated receptor gamma (Homo sapiens); test: Agonist activity at PPARgamma in human HT29 cells assessed as reduction in TNFalpha-induced COX2 gene expression at 10 uM after 48 hrs by real-time qPCR analysis; format: cell-based; settings: HT-29; outline: as §1
# HT-29 [13] = test: Cytotoxicity against human HT-29 cells assessed as cell viability at 10 uM after 54 hrs by CytoTox-Glo assay; format: cell-based; settings: ht-29, 54 h
# HT-29 [14] = test: Cytotoxicity against human HT-29 cells assessed as reduction in cell viability after 54 hrs by CytoTox-Glo assay; settings: HT-29, 54 h
# [15] = target: T1, Peroxisome proliferator-activated receptor gamma (Homo sapiens); test: Agonist activity at PPARgamma in human HT29 cells assessed as reduction in TNFalpha-induced GRO-alpha gene expression in at 10 uM after 48 hrs by ELISA; format: cell-based; settings: HT-29; outline: as §2
# HT-29 [16] = test: Cytotoxicity against human HT-29 cells assessed as cell viability up to 5 uM after 54 hrs by CytoTox-Glo assay; format: cell-based; settings: ht-29, 54 h
SMILES,inhibition [1],inhibition [2],Activity [3],inhibition [4],inhibition [5],Activity [6],inhibition [7],inhibition [8],inhibition [9],inhibition [10],inhibition [11],inhibition [12],Activity (HT-29 [13]),pIC50 (HT-29 [14]),Activity [15],Activity (HT-29 [16])
COc1cc(CCc2ccccc2)c(C(=O)O)c(O)c1CC=C(C)C [AMORFRUTIN A],inactive,Active,Active,inactive,Active,Active,inactive,Active,Active,Active,inactive,Active,Non-toxic,4.29,Active,–
COc1cc(CCc2ccccc2)c(C(=O)O)c(O)c1C/C=C(\C)CCC=C(C)C,–,–,–,–,–,–,–,–,–,–,–,–,–,4.52,–,Non-toxic
